The text below walks through data of PubChem BioAssay.

Assay [1] is described as follows: OD615 S. cerevisiae growth inhibition, permissive medium, pilot counter-assay, permissive growth control for S. cerevisiae lifespan shortening project (AID 705;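 active means growth inhibition above 25% in both replicates, a cutoff set 3 SD above the mean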). The note with it: OD615, 24 h, at 10 µM, hits give high values. Summed up:
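Material: engineered DeaD yeast; Compound: one dose 10 µM, DMSO 0.25% final; Detection: absorbance (optical density) at 615 nm; Buffer or medium: permissive raffinose/galactose medium; Timing: 24 h exposure, 30 °C.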

The nature of assay [2]: Restrictive medium S. cerevisiae growth inhibition, OD615, pilot screen of yeast lifespan reduction project, restrictive growth control (AID 706;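 active means growth inhibition above a set limit, 3 SD over mean compound inhibition, in both replicates, cut at about 43% in these data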;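 further: modified DeaD lifespan yeast strain shifted to restrictive glucose medium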). The note with it: OD615, 48 h, at 10 µM, hits give high values. Summed up: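 Buffer or medium: restrictive glucose medium (CSMM-D); test system: modified S. cerevisiae; doses: single dose of 10 µM compound final, 0.25% DMSO; schedule: 48 h compound exposure at 30 °C; detection: absorbance (optical density) measured at 615 nm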

Assay [3] is described as follows: viability gain of MRP-1-high H69AR cells under doxorubicin, pilot screen, MRP-1 activator project, CellTiter-Glo, duplicate (AID 807;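 active means viability increase at or above a cutoff of the median across tested compounds plus 3 SD, cut at about 8.5% in these data, passing the limit was not always enough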;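 further: compound pretreatment 18-22 h then 72 h combined with doxorubicin; 0% = doxorubicin alone and 100% = vehicle without doxorubicin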). The note with it: H69AR viability with doxorubicin, CellTiter-Glo luminescence; at 10 µM; hits give high values.
Assay [4] in a line: growth suppression of beta-catenin knockout HCT116, pilot screen, human colon tumor cells (AID 823;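 active means cell viability at or below a set limit in both duplicate runs, the limit being the all-compound median minus 4 SD, cut at about 23% in these data, passing the limit was not always enough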;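 further: 0% = wells killed by 20 µM Hyamine and 100% = untreated DMSO cell wells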). The note with it: CellTiter-Glo, 60 h, at 10 µM, hits give low values. A general note: In ATP-based viability assays light output follows the ATP content of the culture.
Assay [5] is described as follows: growth suppression of PTEN-deleted HCT116, pilot screen, cell-based, HCT116 clonal line, CellTiter-Glo (AID 824;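 active means viability at or below 27.92% in each of two runs, the all-compound median minus 4 SD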;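 further: 0% = 20 µM Hyamine control and 100% = vehicle cell control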). The settings on record: 60 h, at 10 µM, hits give low values.
Assay [6] in a line: inhibitors of the yeast RAM network, pilot screen, dse1pr::URA3 reporter, 5-FOA selection (AID 869;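 active means inhibition over a set limit, the all-compound mean plus 3 SD, in both replicate runs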;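 further: 0% = DMSO wells with no growth and 100% = 10 µM 1-NA-PP1 with full growth; RAM network block rescues cells from 5-FOA so hits raise OD615 growth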). The note with it: S. cerevisiae dse1pr::URA3 5-FOA growth, OD615, 2 d; at 10 µM; hits give high values; strain carries analog-sensitive mutant Cbk1 kinase.
A short description of assay [7]: RAM signaling pathway blockade in yeast – S. cerevisiae, Pdr1DBD-CYC8 efflux-inhibited sensitized strain, primary screen (AID 1298).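 Further: 0% = DMSO untreated cells without growth and 100% = 10 µM 1-NA-PP1 full growth; higher means more yeast growth rescued from 5-FOA killing.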 The note with it: S. cerevisiae cbk1-as DSE1-URA3 strain, 5-FOA growth OD615, 2 d; at 50 µM; hits give high values.

What is called viability is a read-out of living cells in per cent, often relative to untreated cells. Usually inhibition stands for the change of the read-out against control, counted positive when it falls.

A number with no mark means an inactive call. Records with an inconclusive call do not appear. Calls of active or inactive are those of the source.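 How the source made its calls, unless noted: active means RAM network inhibition above 8.4% in each of two replicates, 3 SD over the compound average; inconclusive means above 8.4% inhibition in only one replicate; inactive means 8.4% inhibition or less in each replicate.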

Regarding `COc1ccc(-c2nc(=S)[nH][nH]2)cc1`, the values for the growth inhibition in assay [1] and in assay [2] were -5.89% and -17%, respectively. In addition, in assay [3], the viability increase is -1.62%. Besides, the viability in assay [4] is 99%; in assay [5] it was 89%. For the same molecule, the inhibition in assay [6] is 1.53%. Also, the RAM network inhibition in assay [7] is 5.26%.

On to `Cc1cc2c(cc(C(=O)N3CCC(C(=O)NC4CCCC4)CC3)n2Cc2c(F)cccc2Cl)o1`, for which the growth inhibition in assay [1] is -3.7%; in assay [2], -5.26%. Moreover, the viability increase in assay [3] was -1.51%. Further, the viability in assay [4] is 62%; in assay [5], 54.8%. Besides, in assay [6], the inhibition is 0.72%. The RAM network inhibition in assay [7] is 3.45%.

Regarding `Cc1cc(C)c(C#N)c(Oc2ccc(O)cc2)n1`, the results for the growth inhibition in assay [1] and in assay [2] were -14.7% and -10.3%, respectively. Also, the viability increase in assay [3] was -2.42%. Besides, the viability in assay [4] is 98.7%; in assay [5] it was 90.9%. For the same molecule, the inhibition in assay [6] was 2.56%. In addition, in assay [7], the RAM network inhibition is 2.67%.

Take `O=C(NC(=O)c1ccccc1)OCC(F)(F)F`: the growth inhibition in assay [1] is -6.06%; in assay [2], -1.48%. The viability increase in assay [3] is 0.71%. Moreover, the viability in assay [4] is 98.9%; in assay [5], 103%. For the same molecule, in assay [6], the inhibition is 0.34%. The RAM network inhibition in assay [7] was 3.03%.

In the case of `Cc1ccc(S(=O)(=O)Cc2ccc(C(=O)N3CCCC3)o2)cc1`, the growth inhibition was -4.83% in assay [1] and -13.4% in assay [2]. Besides, the viability increase in assay [3] was -1.75%. For the same molecule, the viability in assay [4] is 99.2%; in assay [5] it was 108%. Moreover, the inhibition in assay [6] was 1.19%. In assay [7], the RAM network inhibition was 4.1%.

For the molecule `Cc1cc(SCC(=O)c2ccccc2)n2nc(C)nc2n1`, the growth inhibition in assay [1] was -12.2%; in assay [2], 0.305%. Besides, the viability increase in assay [3] was -6.79%. Besides, the viability is 89.8% in assay [4] and 87% in assay [5]. The inhibition in assay [6] is 2.91%. Further, the RAM network inhibition in assay [7] is 2.67%.

Consider `CCOC(=O)N1CCN(C(=O)CSc2nnc(-c3ccc(C)c(C)c3)o2)CC1`, for which the values for the growth inhibition in assay [1] and in assay [2] were -1.67% and 1.73%, respectively. Also, the viability increase in assay [3] is -2.44%. The viability in assay [4] was 111%; in assay [5] it was 97.4%. Moreover, the inhibition in assay [6] was 2.31%. For the same molecule, the RAM network inhibition in assay [7] was 4.67%.

In the case of `O=C(c1ccccc1)N1CCn2c(nc3ccccc32)C1`, the growth inhibition is 3.33% in assay [1] and 2.58% in assay [2]. For the same molecule, the viability increase in assay [3] was -0.73%. Moreover, the viability in assay [4] and in assay [5] was 98.2% each time. Besides, in assay [6], the inhibition is 0.5%. In addition, in assay [7], the RAM network inhibition is 6.85%.

For the molecule `N=c1sccn1CC(=O)Nc1ccccc1-c1ccccc1`, the results for the growth inhibition in assay [1] and in assay [2] were -5.55% and -3.2%, respectively. The viability increase in assay [3] was -2.08%. Besides, the viability was 94.3% in assay [4] and 95.8% in assay [5]. Besides, the inhibition in assay [6] was 2.95%. Also, the RAM network inhibition in assay [7] was 3.6%.

Take `Cc1ccc(NC(=O)c2c(O)c3ccccc3n(C)c2=O)nc1`: the growth inhibition in assay [1] was -3.92%; in assay [2] it was 9.36%. Besides, in assay [3], the viability increase was -5.52%. Moreover, the viability was 75.3% in assay [4] and 70.2% in assay [5]. Besides, the inhibition in assay [6] is 0.36%. The RAM network inhibition in assay [7] is -1.46%.

As for `Cc1ccc(C(=O)c2cc3c(cc2N)OCCO3)cc1`, the growth inhibition in assay [1] is -11.6%; in assay [2], -21.8%. Further, the viability increase in assay [3] is -3.61%. The viability in assay [4] is 91.2%; in assay [5], 89.2%. Further, the inhibition in assay [6] is 0.27%. Further, the RAM network inhibition in assay [7] is 3.36%.

In the case of `CCN1c2ccccc2NC2N=C(OC)C(c3ccccc3)C21` (stereo unspecified), the results for the growth inhibition in assay [1] and in assay [2] were -38.2% and 7.12%, respectively. Further, the viability increase in assay [3] was -8.25%. Further, the viability is 3.31% (active) in assay [4] and 2.97% (active) in assay [5]. Moreover, in assay [6], the inhibition was 2.47%. In addition, in assay [7], the RAM network inhibition was 3.8%.

With `Cc1cc(C)nc(N(C#N)Cc2ccccc2Cl)n1`, the growth inhibition was -8.69% in assay [1] and 4.5% in assay [2]. Besides, in assay [3], the viability increase is -3.71%. Besides, the values for the viability in assay [4] and in assay [5] were 99.7% and 95.5%, respectively. In addition, the inhibition in assay [6] was 1.48%. Moreover, the RAM network inhibition in assay [7] was -0.21%.

For `Cc1cccc(C(=O)N2CCN(Cc3ccc4c(c3)OCO4)CC2)c1`, the growth inhibition is -10.7% in assay [1] and -4.2% in assay [2]. Besides, the viability increase in assay [3] is -1.3%. Further, the viability is 111% in assay [4] and 95.7% in assay [5]. Besides, the inhibition in assay [6] is -0.065%. The RAM network inhibition in assay [7] was 4.6%.

For the molecule `CC1CCCCN1CCCNC(=O)C1CCN(c2nc3ccccc3o2)CC1` (stereo unspecified), the growth inhibition is -2.48% in assay [1] and -4.11% in assay [2]. For the same molecule, the viability increase in assay [3] is -0.83%. Also, the viability in assay [4] is 99.9%; in assay [5] it was 97.8%. Besides, the inhibition in assay [6] was 0.5%. Moreover, the RAM network inhibition in assay [7] is 3.1%.

`O=C(NCCc1csc(-c2cccnc2)n1)c1cccs1`: the growth inhibition in assay [1] is 1.53%; in assay [2], 4.78%. Besides, the viability increase in assay [3] was -0.87%. Further, the viability in assay [4] was 103%; in assay [5], 106%. Besides, in assay [6], the inhibition was 1.27%. Further, the RAM network inhibition in assay [7] is 0.68%.

For `COc1ccc(C2C(C(=O)N3CCOCC3)CCC(=O)N2c2cc(OC)c(OC)c(OC)c2)cc1` (stereo unspecified), the growth inhibition is -10.2% in assay [1] and -12.3% in assay [2]. Also, in assay [3], the viability increase was -0.09%. The viability in assay [4] was 99.7%; in assay [5], 102%. In addition, the inhibition in assay [6] is 0.705%. For the same molecule, the RAM network inhibition in assay [7] is 1.3%.

In the case of `Cc1ccc(S(=O)(=O)N2CCC(C(=O)N[C@@H](C)C(=O)NC3CCCCC3)CC2)cc1`, the growth inhibition in assay [1] was -10.2%; in assay [2], -17.1%. Moreover, the viability increase in assay [3] is 3.71%. Moreover, the viability in assay [4] is 97.7%; in assay [5] it was 99.8%. Further, the inhibition in assay [6] is 2.49%. Moreover, in assay [7], the RAM network inhibition was 4.41%.
